Experiments:
[1] = molecular target: T1, Dihydropteridine reductase (Rattus norvegicus, UniProt P11348); assay: Inhibitory activity against rat striatal synaptosomes Dihydropteridine reductase (DHPR); type: subcellular, Brain; details: read-out: I50
T1 sequence (P11348 whole entry): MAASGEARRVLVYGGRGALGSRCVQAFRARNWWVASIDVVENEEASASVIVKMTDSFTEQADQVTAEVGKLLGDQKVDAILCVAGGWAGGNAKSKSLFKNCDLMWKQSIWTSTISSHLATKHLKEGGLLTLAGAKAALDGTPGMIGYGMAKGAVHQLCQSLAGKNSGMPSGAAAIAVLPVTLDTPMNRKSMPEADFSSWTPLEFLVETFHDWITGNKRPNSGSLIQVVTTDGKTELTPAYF
Method in brief: (§1)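 DHPR from human liver (6 mU, 60 ng protein) or rat striatal synaptosomes (6.5 mU, 75 μg twice-washed P₂ protein), preincubated 10 min at 25 °C with at least six inhibitor concentrations. Residual activity measured with 50 μM qDMPH₂ and 50 μM NADH by decrease in NADH absorbance at 340 nm; I₅₀ = concentration giving 50% inhibition.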

[2] = molecular target: T2, Dihydropteridine reductase (Homo sapiens, UniProt P09417); assay: Inhibitory activity against human liver Dihydropteridine reductase (DHPR); details: read-out: I50; method in brief: as §1
T2 sequence (P09417 whole entry): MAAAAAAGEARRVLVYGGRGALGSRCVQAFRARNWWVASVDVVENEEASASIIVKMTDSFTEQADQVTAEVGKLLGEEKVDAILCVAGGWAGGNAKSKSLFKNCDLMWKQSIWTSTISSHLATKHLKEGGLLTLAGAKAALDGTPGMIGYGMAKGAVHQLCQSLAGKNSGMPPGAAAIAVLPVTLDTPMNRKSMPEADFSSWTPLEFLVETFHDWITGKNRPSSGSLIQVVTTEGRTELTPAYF

[3] = molecular target: T2, Dihydropteridine reductase; assay: Noncompetitive Iinhibitory activity against human liver DHPR enzyme
[4] = molecular target: T1, Dihydropteridine reductase; assay: Noncompetitive Inhibitory activity against rat striatal synaptosomal DHPR enzyme
[5] = molecular target: T2, Dihydropteridine reductase; assay: Inhibitory activity against human liver Dihydropteridine reductase enzyme using 10 uM qBH2 and 50 uM NADH assays; details: read-out: I50
Method in brief: (§2)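 Human liver or rat striatal synaptosomal DHPR, preincubated 10 min at 25 °C with inhibitor. Activity then assayed using natural substrate (6R)-dihydrobiopterin (qBH₂) at 10 μM with 50 μM NADH, followed as NADH absorbance decrease at 340 nm, to give 50% inhibitory concentrations.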

[6] = molecular target: T1, Dihydropteridine reductase; assay: Inhibitory activity against rat striatal synaptosomes […] using 10 uM qBH2 and 50 uM NADH assays; type: subcellular, Brain; details: read-out: I50; method in brief: as §2
[7] = molecular target: T2, Dihydropteridine reductase; assay: Inhibitory activity against human liver Dihydropteridine reductase using 10 uM qBH2 and 50 uM NADH assays; details: read-out: I50; method in brief: as §2

SMILES | IC50 [1] [µM] | IC50 [2] [µM] | other results
Clc1ccc(C2=CCNCC2)cc1 | 4000 | 3400 | 
C[n+]1ccc(-c2ccccc2)cc1 [listing 1 of 2 here] | 3400 | 5600 | 
Oc1ccc(C2=CCNCC2)cc1O | 1.9 | 3.6 | 
C=CC[n+]1ccc(-c2ccccc2)cc1 | 7400 | 9400 | 
COc1ccc(C2=CCN(C(C)=O)CC2)cc1OC | 2300 | 1100 | 
COc1cc(C2=CCNCC2)ccc1O |  | 7.2 | 
CC(=O)N1CCC(c2ccc(O)c(O)c2)CC1 | 3.1 | 5.2 | 
COc1cc(C2CCN(C(C)=O)CC2)ccc1O | 4.4 | 27 | 
Oc1ccc(C2=CCNCC2)cc1 | 3.4 | 5.9 | 
C[n+]1ccc(-c2ccccc2)cc1 [listing 2 of 2 here] | 12000 | 10000 | 
CN1CC=C(c2ccc(O)cc2)CC1 | 2.6 | 3 | Ki [3]: 2.8 µM
c1ccc(-c2ccncc2)cc1 | 1900 | 2400 | 
COc1cc(C2CCN(C)CC2)ccc1O | 20 | 19 | 
C[n+]1ccc(-c2ccc(O)c(O)c2)cc1 | 1.6 | 0.63 | Ki [4]: 1.9 µM
COc1ccc(-c2ccncc2)cc1OC | 2000 | 5300 | 
Oc1ccc(-c2ccncc2)cc1O | 0.28 | 0.38 | 
Oc1ccc(C2CCNCC2)cc1O | 38 | 44 | 
COc1cc(C2=CCN(C(C)=O)CC2)ccc1O | 91 | 5 | 
CN1CC=C(c2ccccc2)CC1 | 4600 | 3000 | IC50 [5]: 7200 µM; IC50 [6]: 8400 µM
CN1CCC(c2ccc(O)c(O)c2)CC1 | 60 | 42 | Ki [4]: 74 µM
COc1cc(C2=CCN(C)CC2)ccc1O | 5.8 | 9.3 | 
CN1CC=C(c2ccc(O)c(O)c2)CC1 | 2.5 | 3.4 | IC50 [7]: 1.4 µM; IC50 [6]: 1.2 µM; Ki [4]: 3.3 µM
CC(=O)N1CC=C(c2ccc(O)c(O)c2)CC1 | 0.25 | 0.28 | 
CN1CC=C(c2ccc(Cl)cc2)CC1 | 6400 | 2700 | 
C1=C(c2ccccc2)CCNC1 | 6600 | 12000 | 
CN1CCC(c2ccccc2)CC1 | 12000 | 23000 | 

Source: ChEMBL document CHEMBL1122955, “Synthesis and dihydropteridine reductase inhibitory effects of potential metabolites of the neurotoxin 1-methyl-4-phenyl-1,2,3,6-tetrahydropyridine” (J Med Chem, 1985)
